Columns and labels:
[1] = system: MAR BEL fibroblasts cell line; test: Evaluated for the inhibitory concentration required to cause growth inhibition of MAR BEL fibroblasts cell line using the MTT Cytotoxicity Assay; format: functional, cell-based; details: Homo sapiens
In short: (§1)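 MTT microculture tetrazolium growth assay on human cell lines and normal fibroblasts. Cells seeded at 1000 cells/well, with compound added 24 h after plating. Cultures then incubated a further 6 days at 37 °C before MTT read-out of growth versus untreated cells.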

[2] = system: U-251; test: Evaluated for the inhibitory concentration required to cause growth inhibition of U251 cell line of central nervous system (CNS) using the MTT Cytotoxicity Assay; format: functional, cell-based; details: Homo sapiens
In short: (§2)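 MTT cell-growth assay in human cell lines: cells harvested and seeded at 1000 cells/well in 96-well plates. Compound added after 24 h, then cultures incubated a further 6 days at 37 °C. Growth measured with and without agent.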

[3] = system: NCI-H358; test: Evaluated for the inhibitory concentration required to cause growth inhibition of H358M cell line of lung using the Microculture Tetrazolium (MTT) Cytotoxicity Assay; format: functional, cell-based; details: Homo sapiens; in short: as §1
[4] = system: MCF7; test: Evaluated for the inhibitory concentration required to cause growth inhibition of MCF-7 breast cell line using the MTT Cytotoxicity Assay; format: functional, cell-based; details: Homo sapiens; in short: as §1
[5] = system: A 172; test: Evaluated for the inhibitory concentration required to cause growth inhibition of A172Mer- cell line of central nervous system (CNS) using the MTT Cytotoxicity Assay; format: functional, cell-based; details: Homo sapiens; in short: as §1
[6] = Evaluated for the antineoplastic activity against M5 sarcoma tumor xenograft in nude mice after administering Intra peritoneally at 4-day interval at a dose of 7.5 mg/kg; format: functional, Mus musculus
In short: (§3)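 M5 sarcoma-bearing mice given four intraperitoneal injections at 4-day intervals. Activity reported as % T/C per dose. Performed under the NCI Developmental Therapeutics Program.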

[7] = Evaluated for the antineoplastic activity against M5 sarcoma tumor xenograft in nude mice after administering Intra peritoneally at 4-day interval at a dose of 60 mg/kg; format: functional, Mus musculus; in short: as §3
[8] = system: CCD 19Lu; test: Evaluated for the inhibitory concentration required to cause growth inhibition of CCD-19Lu fibroblasts cell line using the MTT Cytotoxicity Assay; format: functional, cell-based; details: Homo sapiens; in short: as §1
[9] = Evaluated for the antineoplastic activity against amelanotic melanoma tumor xenograft in nude mice after injecting intraperitoneally at a dose of 120 mg/kg; format: functional, Mus musculus; details: route intraperitoneal
[10] = system: A673; test: Evaluated for the inhibitory concentration required to cause growth inhibition of A673Mer+ sarcoma cell line using the MTT Cytotoxicity Assay; format: functional, cell-based; details: Homo sapiens; in short: as §1
[11] = system: NCI-H322M; test: Evaluated for the inhibitory concentration required to cause growth inhibition of H322M cell line of lung using the Microculture Tetrazolium (MTT) Cytotoxicity Assay; format: functional, cell-based; details: Homo sapiens; in short: as §1
[12] = Evaluated for the antineoplastic activity against amelanotic melanoma tumor xenograft in nude mice after injecting intraperitoneally at a dose of 60 mg/kg; format: functional, Mus musculus; details: route intraperitoneal
[13] = system: L1210; test: Evaluated for the antineoplastic activity against L1210 leukemia tumor […] after administering intra peritoneally at a dose of 15 mg/kg; format: functional, Mus musculus
[14] = Evaluated for the antineoplastic activity against M5 sarcoma tumor xenograft in nude mice after administering Intra peritoneally at 4-day interval at a dose of 15 mg/kg; format: functional, Mus musculus; in short: as §3
[15] = system: A498; test: Evaluated for the inhibitory concentration required to cause growth inhibition of A498Rem- renal cell line using the MTT Cytotoxicity Assay; format: functional, cell-based; details: Homo sapiens; in short: as §1
[16] = system: A-427; test: Evaluated for the inhibitory concentration required to cause growth inhibition of A427Mer- cell line of lung using the MTT Cytotoxicity Assay; format: functional, cell-based; details: Homo sapiens; in short: as §1
[17] = system: OVCAR-3; test: Evaluated for the inhibitory concentration required to cause growth inhibition of OVCAR-3 ovarian cell line using the MTT Cytotoxicity Assay; format: functional, cell-based; details: Homo sapiens; in short: as §1
[18] = system: LOX IMVI; test: Evaluated for the inhibitory concentration required to cause growth inhibition of LOX melanoma cell line using the MTT Cytotoxicity Assay; format: functional, cell-based; details: Homo sapiens; in short: as §1
[19] = system: NCI-H125; test: Evaluated for the inhibitory concentration required to cause growth inhibition of H125 cell line of lung using the Microculture Tetrazolium (MTT) Cytotoxicity Assay; format: functional, cell-based; details: Homo sapiens; in short: as §1
[20] = system: RPMI-7951; test: Evaluated for the inhibitory concentration required to cause growth inhibition of RPMI7951 melanoma cell line using the MTT Cytotoxicity Assay; format: functional, cell-based; details: Homo sapiens; in short: as §1
[21] = system: NCI-H460; test: Evaluated for the inhibitory concentration required to cause growth inhibition of H460 cell line of lung using the Microculture Tetrazolium (MTT) Cytotoxicity Assay; format: functional, cell-based; details: Homo sapiens; in short: as §1
[22] = system: OVCAR-4; test: Evaluated for the inhibitory concentration required to cause growth inhibition of OVCAR-4 ovarian cell line using the MTT Cytotoxicity Assay; format: functional, cell-based; details: Homo sapiens; in short: as §1
[23] = system: SK-MEL-5; test: Evaluated for the inhibitory concentration required to cause growth inhibition of SK-MEL-5 melanoma cell line using the MTT Cytotoxicity Assay; format: functional, cell-based; details: Homo sapiens; in short: as §1
[24] = system: DOD-1; test: Evaluated for the inhibitory concentration required to cause growth inhibition of DOD-1 breast cell line using the MTT Cytotoxicity Assay; format: functional, cell-based; details: Homo sapiens; in short: as §1
[25] = system: A704; test: Evaluated for the inhibitory concentration required to cause growth inhibition of A704Rem- renal cell line using the MTT Cytotoxicity Assay; format: functional, cell-based; details: Homo sapiens; in short: as §1
[26] = Evaluated for the antineoplastic activity against M5 sarcoma tumor xenograft in nude mice after administering Intra peritoneally at 4-day interval at a dose of 30 mg/kg; format: functional, Mus musculus; in short: as §3
[27] = Evaluated for the antineoplastic activity against amelanotic melanoma tumor xenograft in nude mice after injecting intraperitoneally at a dose of 30 mg/kg; format: functional, Mus musculus; details: route intraperitoneal
[28] = system: Malme-3M; test: Evaluated for the inhibitory concentration required to cause growth inhibition of MALME-3M melanoma cell line using the MTT Cytotoxicity Assay; format: functional, cell-based; details: Homo sapiens; in short: as §1
[29] = system: WiDr; test: Evaluated for the inhibitory concentration required to cause growth inhibition of WiDR colon cell line using the MTT Cytotoxicity Assay; format: functional, cell-based; details: Homo sapiens; in short: as §2
[30] = system: L1210; test: Evaluated for the antineoplastic activity against L1210 leukemia tumor […] after administering intra peritoneally at a dose of 30 mg/kg; format: functional, Mus musculus
In short: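 Mice bearing L1210 leukemia dosed intraperitoneally once daily for 5 successive days (five injections). Activity reported as % T/C at each dose. Performed under the NCI Developmental Therapeutics Program.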

[31] = system: HOS-TE85; test: Evaluated for the inhibitory concentration required to cause growth inhibition of TE85Mer+ sarcoma cell line using the MTT Cytotoxicity Assay; format: functional, cell-based; details: Homo sapiens; in short: as §1
[32] = system: NCI-H522 (Homo sapiens); test: Evaluated for the inhibitory concentration required to cause growth inhibition of H522 cell line of lung using the Microculture Tetrazolium (MTT) Cytotoxicity Assay
[33] = system: NCI-H23; test: Evaluated for the inhibitory concentration required to cause growth inhibition of H23 cell line of lung using the Microculture Tetrazolium (MTT) Cytotoxicity Assay; format: functional, cell-based; details: Homo sapiens; in short: as §1
[34] = system: TE-671; test: Evaluated for the inhibitory concentration required to cause growth inhibition of TE-671 cell line of central nervous system (CNS)using the MTT Cytotoxicity Assay; format: functional, cell-based; details: Homo sapiens; in short: as §1
[35] = system: NCI/ADR-RES; test: Evaluated for the inhibitory concentration required to cause growth inhibition of MCF-7ADR breast cell line using the MTT Cytotoxicity Assay; format: functional, cell-based; details: Homo sapiens; in short: as §1
[36] = system: A549; test: Evaluated for the inhibitory concentration required to cause growth inhibition of A549Rem- cell line of lung using the MTT Cytotoxicity Assay; format: functional, cell-based; details: Homo sapiens; in short: as §1
[37] = system: P388; test: Evaluated in vivo for antineoplastic activity against P388 murine leukemia tumor […] after administering intra peritoneal injection at a dose of 26.25 mg/kg; format: functional, Mus musculus
In short: (§4)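 P388 leukemia-bearing mice, run through the NCI Developmental Therapeutics Program. Compound given ip once daily on 5 consecutive days. Activity read out as % T/C.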

[38] = system: P388; test: Evaluated in vivo for antineoplastic activity against P388 murine leukemia tumor […] after administering intra peritoneal injection at a dose of 52.5 mg/kg; format: functional, Mus musculus; in short: as §4
[39] = system: P388; test: Evaluated in vivo for antineoplastic activity against P388 murine leukemia tumor […] after administering intra peritoneal injection at a dose of 13.12 mg/kg; format: functional, Mus musculus; in short: as §4
[40] = system: P388; test: Evaluated in vivo for antineoplastic activity against P388 murine leukemia tumor […] after administering intra peritoneal injection on each of 5 consecutive days at a dose of 30.0 mg/kg; format: functional, Mus musculus; in short: as §4

| Structure (SMILES) | IC50 [1] | IC50 [2] | IC50 [3] | IC50 [4] | IC50 [5] | IC50 [8] | IC50 [10] | IC50 [11] | IC50 [15] | IC50 [16] | IC50 [17] | IC50 [18] | IC50 [19] | IC50 [20] | IC50 [21] | IC50 [22] | IC50 [23] | IC50 [24] | IC50 [25] | IC50 [28] | further results |
| --- | --- | --- | --- | --- | --- | --- | --- | --- | --- | --- | --- | --- | --- | --- | --- | --- | --- | --- | --- | --- | --- |
| CCOC(=O)N(C)/N=N\C | 75 µM | 28 µM | 80 µM | 27 µM | 20 µM | 62 µM | 75 µM | 42 µM | 35 µM | 7 µM | 60 µM | 22 µM | 44 µM | 35 µM | 65 µM | 40 µM | 20 µM | 44 µM | 55 µM | 22 µM | T/C [6]: 131%; T/C [7]: 168%; T/C [9]: 191%; T/C [12]: 147%; T/C [13]: 133%; T/C [14]: 140%; T/C [26]: 158%; T/C [27]: 132%; IC50 [29]: 45 µM; T/C [30]: 142%; IC50 [31]: 37 µM; IC50 [32]: 18 µM; IC50 [33]: 20 µM; IC50 [34]: 48 µM; IC50 [35]: 34 µM; IC50 [36]: 45 µM |
| CC(=O)N(C)/N=N\CCCl | 44 µM | 18 µM | 60 µM | 15 µM | 20 µM | 60 µM | 35 µM | 32 µM | 18 µM | 12 µM | 25 µM | 8 µM | 42 µM | 17 µM | 60 µM | 18 µM | 15 µM | 26 µM | 26 µM | 25 µM | T/C [37]: 217%; T/C [38]: 257%; T/C [39]: 157%; IC50 [29]: 15 µM; IC50 [31]: 18 µM; IC50 [32]: 18 µM; IC50 [33]: 20 µM; IC50 [34]: 50 µM; IC50 [35]: 24 µM; IC50 [36]: 26 µM |
| CCOC(=O)N(C)/N=N\CCCl | 46 µM | 8 µM | 50 µM | 16 µM | 18 µM | 45 µM | 20 µM | 14 µM | 16 µM | 11 µM | 26 µM | 2.4 µM | 30 µM | 13 µM | 50 µM | 26 µM | 10 µM | 20 µM | 18 µM | 15 µM | T/C [40]: 175%; IC50 [29]: 13 µM; IC50 [31]: 26 µM; IC50 [32]: 10 µM; IC50 [33]: 16 µM; IC50 [34]: 34 µM; IC50 [35]: 17 µM; IC50 [36]: 14 µM |

Reference: ChEMBL document CHEMBL1125138, “1,3-Dialkyl-3-acyltriazenes, a novel class of antineoplastic alkylating agents” (J Med Chem, 1990)
